Five molecules from ChEMBL document CHEMBL3271978, “Synthesis and some pharmacological properties of [4-homoserine]oxytocin” (J Med Chem, 1977) can be followed below.

Positions of bridges follow the written chain, without caps; N, C: chain ends. Non-standard residues stand in square brackets, D forms with d. Residues, ends and D or L forms follow the SMILES beside them. hSer = N[C@@H](CCO)C(=O)O

Data set [1] is filed under the species Rattus norvegicus. Kind of data set: Vasopressor activity in phenoxybenzamine-treated rat under urethane anesthesia. Format: ADME, organism-based. To be noted: in vivo. The method in brief: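 Rats pretreated with phenoxybenzamine, under urethane anesthesia; pressor response assayed against USP posterior pituitary reference standard.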
Data set [2] in a line: Ratio of oxytocic potency in rat uterus to vasopressor activity in phenoxybenzamine-treated rat under urethane anesthesia.
Data set [3] has as its system Rattus norvegicus. The data set is described as follows: Oxytocic activity in iv dosed lactating rat anesthetized with pentobarbital assessed as milk ejection. Type of data set: functional. The method in brief: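 Lactating rats anesthetized with pentobarbital received peptide by intravenous injection; milk-ejection response measured relative to USP posterior pituitary reference standard.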

Data set [4] concerns Rattus norvegicus. The data set is described as follows: Antidiuretic activity in iv dosed hydrated rat anesthetized with ethanol. Type of data set: ADME, organism-based, Urine. As to conditions: in vivo.
The nature of data set [5]: Oxytocic potency in rat uterus in presence of 0.5 mM Mg2+. Type of data set: functional. The procedure, abridged: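 Isolated rat uterus suspended in solution containing 0.5 mM Mg2+; oxytocic activity assayed against USP posterior pituitary reference standard.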
The nature of data set [6]: Oxytocic potency in rat uterus. Format: functional. The procedure, abridged:
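Isolated rat uterus suspended in bath solution without Mg2+; oxytocic activity assayed against USP posterior pituitary reference standard.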

A short description of data set [7]: Ratio of oxytocic potency in rat uterus to antidiuretic activity in iv dosed hydrated rat anesthetized with ethanol.

Take `CC[C@H](C)[C@@H]1NC(=O)[C@H](Cc2ccc(O)cc2)NC(=O)[C@@H](N)CSSC[C@@H](C(=O)N2CCC[C@H]2C(=O)N[C@@H](CC(C)C)C(=O)NCC(N)=O)NC(=O)[C@H](CC(N)=O)NC(=O)[C@H](CC(N)=O)NC1=O` (H-CYINNCPLG-NH2; disulfide 1-6): the Activity in data set [1] is reported as 0.12 U/mg; in data set [3], 300 U/mg; in data set [4], 0.044 U/mg; in data set [5] it was 490 U/mg; in data set [6] it was 108 U/mg. The Ratio in data set [2] was found to be 823; in data set [7], 929.
Turning to `CC[C@H](C)[C@@H]1NC(=O)[C@H](Cc2ccc(O)cc2)NC(=O)[C@@H](N)CSSC[C@@H](C(=O)N2CCC[C@H]2C(=O)N[C@@H](CC(C)C)C(=O)NCC(N)=O)NC(=O)[C@H](CC(N)=O)NC(=O)[C@H](CO)NC1=O` (H-CYISNCPLG-NH2; disulfide 1-6), the Activity in data set [1] is 0.028 U/mg; in data set [3], 255 U/mg; in data set [4] it was 0.06 U/mg; in data set [5], 331 U/mg; in data set [6], 148 U/mg. Further, the Ratio was >1950 in data set [2] and 80 in data set [7].
In the case of `CC[C@H](C)[C@@H]1NC(=O)[C@H](Cc2ccc(O)cc2)NC(=O)[C@@H](N)CSSC[C@@H](C(=O)N2CCC[C@H]2C(=O)N[C@@H](CC(C)C)C(=O)NCC(N)=O)NC(=O)[C@H](CC(N)=O)NC(=O)[C@H]([C@@H](C)O)NC1=O` (H-CYITNCPLG-NH2; disulfide 1-6), the Activity in data set [1] is 0.43 U/mg; in data set [3], 543 U/mg; in data set [4], 1.8 U/mg; in data set [5], 719 U/mg; in data set [6], 923 U/mg. Moreover, the Ratio is recorded as 2150 in data set [2] and 510 in data set [7].
Take `CC[C@H](C)[C@@H]1NC(=O)[C@H](Cc2ccc(O)cc2)NC(=O)[C@@H](N)CSSC[C@@H](C(=O)N2CCC[C@H]2C(=O)N[C@@H](CC(C)C)C(=O)NCC(N)=O)NC(=O)[C@H](CC(N)=O)NC(=O)[C@H](CCO)NC1=O` (H-CYI[hSer]NCPLG-NH2; disulfide 1-6): the Activity in data set [1] was 0.021 U/mg; in data set [3], 357 U/mg; in data set [4], 0.24 U/mg; in data set [5], 380 U/mg; in data set [6] it was 125 U/mg. In addition, the Ratio in data set [2] stood at 5950; in data set [7], 520.
Consider `CC[C@H](C)[C@@H]1NC(=O)[C@H](Cc2ccc(O)cc2)NC(=O)[C@@H](N)CSSC[C@@H](C(=O)N2CCC[C@H]2C(=O)N[C@@H](CC(C)C)C(=O)NCC(N)=O)NC(=O)[C@H](CC(N)=O)NC(=O)[C@H](CCC(N)=O)NC1=O` [OXYTOCIN], for which the Activity in data set [3] was 474 U/mg; in data set [4], 4 U/mg; in data set [5], 486 U/mg; in data set [6], 520 U/mg.
